This is an account of results in ChEMBL document CHEMBL4428090, “Modeling, Synthesis, and Biological Evaluation of Potential Retinoid X Receptor (RXR)-Selective Agonists: Analogues of 4-[1-(3,5,5,8,8-Pentamethyl-5,6,7,8-tetrahydro-2-naphthyl)ethynyl]benzoic Acid (Bexarotene) and 6-(Ethyl(5,5,8,8-tetrahydronaphthalen-2-yl)amino)nicotinic Acid (NEt-TMN)” (J Med Chem, 2016).

What is called inhibition is the relative decrease from the control value, in per cent.

Test [1] concerns HuT78. Nature of the test: Inhibition of HDAC1 gene expression in human HUT78 cells at 100 nM incubated for 48 hrs by quantitative real-time PCR method. The format is functional. The gist of the method: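 Hut78 cells resuspended in RPMI with 1% FBS, plated 750,000/well and dosed at 100 nM for 48 h. Total RNA extracted, 0.5 µg DNase-treated RNA reverse-transcribed, then qPCR for HDAC1. Quantified by ΔΔCt, normalized to GAPDH and relative to vehicle-treated cells (2^-ΔΔCt).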
For orientation: Real-time PCR tracks product formation cycle by cycle.

Test [2] addresses T1, Retinoic acid receptor RXR-alpha (Homo sapiens) (UniProt P19793).
T1 sequence (whole entry): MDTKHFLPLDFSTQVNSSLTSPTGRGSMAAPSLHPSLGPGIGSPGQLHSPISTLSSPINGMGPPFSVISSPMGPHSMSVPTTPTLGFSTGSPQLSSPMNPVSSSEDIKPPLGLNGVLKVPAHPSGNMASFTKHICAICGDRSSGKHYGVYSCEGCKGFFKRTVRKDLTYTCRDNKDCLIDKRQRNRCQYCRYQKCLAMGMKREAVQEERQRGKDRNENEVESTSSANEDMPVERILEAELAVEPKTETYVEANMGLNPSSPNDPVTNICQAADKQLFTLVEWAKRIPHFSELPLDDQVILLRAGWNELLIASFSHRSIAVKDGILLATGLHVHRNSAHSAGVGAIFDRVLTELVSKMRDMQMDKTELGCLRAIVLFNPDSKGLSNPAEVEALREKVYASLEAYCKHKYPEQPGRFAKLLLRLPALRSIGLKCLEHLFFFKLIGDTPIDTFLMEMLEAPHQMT
Kind of test: Agonist activity at human RXRalpha expressed in human HCT116 cells assessed as increase in RXRE-mediated transcription incubated for 24 hrs by RXRE luciferase reporter gene assay. The format is cell-based. For orientation: Reporter assays use an easily measured gene product as a stand-in for the process of interest.

The structures appear in SMILES notation. Activity calls are given as the source filed them. The rule behind the calls is not given here.

Consider `CCN(c1ncc(C(=O)O)cn1)c1cc2c(cc1C)C(C)(C)CCC2(C)C`, for which, in test [1] (HuT78, 48 h), the inhibition at 0.1 µM is 28%.
For `CCN(c1ccc2c(c1)C(C)(C)CCC2(C)C)c1cnc(C(=O)O)cn1`, the outcome in test [2] was inactive.
As for `CCN(c1ccc2c(c1)C(C)(C)CCC2(C)C)c1ccc(C(=O)O)cn1`, in test [1], the inhibition result was “inactive”.
